High-throughput results (PubChem)
Kir21 inh: inhibitors of mouse Kir2.1 inward-rectifier potassium channel; Inward rectifier potassium channel 2 (Mus musculus), P35561; HEK293-Kir2.1, FluxOR thallium flux fluorescence; hits give low values; B-score at 10 µM; actives 0.85% (n = 310,000);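 active = fluorescence ratio B-score at or below minus 3 SD of library scores, with starting-brightness B-score within 2 SD, cut at about -4.2 in these data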;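 note: channel flux triggered by added potassium and thallium sulfate stimulus; B-score of peak minus minimum fluorescence over baseline after thallium stimulus; more negative B-score means stronger Kir2.1 block with less thallium influx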
hERG protect: hERG rescue from dofetilide block, primary screen, cell-based, CHO-hERG, FluxOR thallium flux, dofetilide IC70; Voltage-gated inwardly rectifying potassium channel KCNH2 (Homo sapiens), Q12809; dofetilide IC70 present; activation (rescue from dofetilide block), less the hit threshold, % at 10 µM; actives 0.51% (n = 310,000); AID 1511, 2009;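 active = activation above the mean of controls blocked by dofetilide plus 5 SD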;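 note: thallium influx through hERG after potassium depolarization seen as dye fluorescence rise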
KCNQ1 pot: potentiators or activators of KCNQ1 channel, primary screen, cell-based, thallium flux, high-throughput. actives 0.35% (n = 310,000). B-score at 10 µM. Potassium voltage-gated channel subfamily KQT member 1 (Homo sapiens), P51787. CHO-K1 KCNQ1, thallium flux FluxOR fluorescence; hits give high values;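 active = fluorescence ratio B-score, a plate-corrected score, at least three library SD, with initial intensity B-score within 5 SD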
Target sequence (P51787 whole entry, looked up): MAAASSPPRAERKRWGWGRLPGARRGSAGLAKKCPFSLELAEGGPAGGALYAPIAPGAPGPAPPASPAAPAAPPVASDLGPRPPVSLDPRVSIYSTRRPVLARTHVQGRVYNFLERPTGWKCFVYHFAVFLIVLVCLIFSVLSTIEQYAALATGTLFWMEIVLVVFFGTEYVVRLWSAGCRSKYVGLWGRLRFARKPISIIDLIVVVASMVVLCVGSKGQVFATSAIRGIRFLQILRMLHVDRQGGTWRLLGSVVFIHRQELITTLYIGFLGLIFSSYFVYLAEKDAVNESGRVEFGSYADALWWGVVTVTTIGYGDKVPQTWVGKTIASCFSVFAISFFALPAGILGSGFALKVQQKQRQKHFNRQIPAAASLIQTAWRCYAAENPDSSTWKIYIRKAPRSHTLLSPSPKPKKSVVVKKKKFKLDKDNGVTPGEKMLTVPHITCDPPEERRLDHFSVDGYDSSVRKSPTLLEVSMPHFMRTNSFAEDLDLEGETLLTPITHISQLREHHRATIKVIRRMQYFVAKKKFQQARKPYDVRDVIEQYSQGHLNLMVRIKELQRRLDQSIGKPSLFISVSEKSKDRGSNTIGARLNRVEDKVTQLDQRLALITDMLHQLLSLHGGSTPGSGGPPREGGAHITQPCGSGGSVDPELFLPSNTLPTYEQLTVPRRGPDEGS
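Doses: Single concentration per compound, DMSO matched to controls | Test system: KCNQ1-transfected CHO-K1 cells | Timing: 90 min dye loading and 20 min compound exposure, both at room temperature | Measured by: Kinetic FluxOR thallium fluorescence, 10-s 1-Hz baseline, 110-s post-stimulus read | Medium: Assay buffer with matched DMSO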
KCNK3 inh: human KCNK3 channel inhibitors, primary screen, CHO cells, FluxOR thallium flux, B-score | AID 602410, 2012 | B-score at 10 µM | actives 0.84% (n = 340,000) | FluxOR fluorescence; hits give low values | Potassium channel subfamily K member 3 (Homo sapiens), O14649;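 active = B-score under library mean minus 4 SD, starting fluorescence ratio at most library mean plus 5 SD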;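 note: more negative B-score means stronger inhibition of thallium flux through KCNK3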
KCNQ1 inh: inhibitors of human KCNQ1 channel, primary screen, cell-based, thallium flux, high-throughput. Potassium voltage-gated channel subfamily KQT member 1 (Homo sapiens), P51787. CHO-K1 KCNQ1, FluxOR thallium flux fluorescence; hits give high values. B-score at 10 µM. actives 1.3% (n = 310,000);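 active = compounds whose thallium flux B-score, printed positive for inhibition, exceeds three library SD while starting fluorescence stays within three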;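 note: channel opened by potassium depolarization with thallium stimulus after 20 min compound exposure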
KCNK9 block: KCNK9 potassium channel inhibitors, primary screen, HEK293 cells, thallium flux | AID 488922, 2010 | actives 1.2% (n = 310,000) | B-score at 10 µM | FluxOR thallium flux fluorescence; hits give low values | Potassium channel subfamily K member 9 (Homo sapiens), Q9NPC2;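 active = ratio B-score over 3 SD below the library mean, with starting fluorescence within 5 SD of its mean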;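 note: negative B-score means less thallium flux so channel inhibition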
A number is an active result; n = inactive; x = no result shown. Shown are actives, neighbours in structure and some others; about 3.7% of the full set was active somewhere.

SMILES | Kir21 inh | hERG protect | KCNQ1 pot | KCNK3 inh | KCNQ1 inh | KCNK9 block
O=C1NC(=O)/C(=C/c2ccc(-c3cccc([N+](=O)[O-])c3)o2)S1 | n | n | n | n | 12 | n
O=C(Nc1ccc(Cl)c(Cl)c1)C1=Cc2ccccc2OC1 | n | n | n | n | 7 | n
COc1ccccc1C(=O)NC(=Nc1nc2ccccc2o1)NC(=O)c1ccccc1OC | n | n | n | n | n | -16
Cc1nn(C)c(C(=O)NC(=S)Nc2ccc([N+](=O)[O-])cc2)c1Cl | n | 43 | 34 | n | n | n
O=C(NC(=S)Nc1nc2c(ccc3ccccc32)s1)c1cccs1 | n | n | 9 | n | n | n
CSc1nc(SCC(=O)O)c2sc3nc(-c4ccccc4)c4c(c3c2n1)CCC4 | n | n | 10 | n | n | n
CCCN(C(=O)c1cccc(S(=O)(=O)N2CCCc3ccccc32)c1)C1CCS(=O)(=O)C1 (stereo not drawn) | x | x | x | n | x | x
COCCNC(=O)c1c(CSc2ccccc2)noc1C(=O)NCc1ccccc1 | n | n | n | n | n | n
O=C(/C=C/c1ccc([N+](=O)[O-])cc1)/C=C/c1ccco1 | -5.8 | n | n | n | 8 | n
CC1(C)Cc2c(sc(NC(=O)C(=O)N3CCN(CCO)CC3)c2C(N)=O)CO1 | n | n | n | n | n | n
COc1ccc2[nH]c(=O)c(CN(Cc3ccco3)C(c3nnnn3Cc3ccccc3)C(C)C)cc2c1 (stereo not drawn) | n | n | n | n | 7 | n
COc1ccc(-c2noc(CCCC(=O)N3CCN(c4cc(C)ccc4C)CC3)n2)cc1 | x | x | x | -8.85 | x | x
COc1ccccc1C(=O)NC(=S)NNC(=O)c1sc2ccccc2c1Cl | n | 86 | 46 | n | n | n
CCc1cc(C(=O)Nc2cc(S(=O)(=O)N(CC)CC)ccc2N2CCN(C)CC2)sc1C | n | n | n | n | n | n
COC(=O)c1ccc(C(=O)OC)c(NC(=S)N2CCN(C(=O)C3CCCO3)CC2)c1 (stereo not drawn) | n | n | n | n | n | n
Cc1ccc(CN2CCC(c3nc4ccc(Cl)cc4[nH]3)CC2)cc1 | -10 | n | n | n | n | n
CC(C)[C@H](N)C(=O)NC[C@H]1CC[C@H](C(=O)N[C@@H](Cc2ccccc2)C(=O)O)CC1 | n | n | n | n | n | n
O=C(N/N=C/c1ccc(-c2ccccc2)o1)c1ccccc1O | n | n | 8 | n | n | n
CN(C)Cc1ccccc1Sc1ccccc1Br | n | n | n | n | n | n
Cc1ccc(NC(=S)Nc2ccc(S(=O)(=O)N3CCOCC3)cc2)cc1S(=O)(=O)N1CCOCC1 | n | n | n | n | 7 | n
CCOc1cc(C)cc2oc(=O)cc(-c3ccccc3)c12 | n | n | n | n | n | -6.97
CCN(C[C@H]1N[C@@](C)(C(=O)OC)[C@H]2C(=O)N(C)C(=O)[C@@H]12)C(=O)Nc1ccc(C(F)(F)F)cc1 | x | x | x | n | x | x
O=C(CSCC(=O)N1CCCCC1)Nc1nc(-c2ccccc2)c(-c2ccccc2)s1 | x | x | x | -11 | x | x
CN1C2CCC1/C(=C\c1ccc(F)cc1)C(=O)/C2=C/c1ccc(F)cc1 | n | n | n | n | n | n
Cc1ccccc1-c1nnn(Cc2cccc(S(=O)(=O)N3CCOCC3)c2)n1 | x | x | x | -9 | x | x
SMILES | Kir21 inh | hERG protect | KCNQ1 pot | KCNK3 inh | KCNQ1 inh | KCNK9 block
Cc1ccc2sc(C)cc(=O)c2c1 | x | x | x | n | x | x
O=C(Cn1c(=O)oc2cc(S(=O)(=O)N3CCCCCC3)ccc21)NC1CCCCC1 | n | n | n | n | n | n
CCOC(=O)c1c(NC(=O)C(C)N2CCN(C(=O)c3ccco3)CC2)sc2c1CCCC2 (stereo not drawn) | n | n | 15 | n | n | n
COc1ccc(CCNc2oc(COc3ccccc3F)nc2C#N)cc1 | n | n | n | n | n | n
O=C(CSCc1ccccc1)NCCc1ccc(F)cc1 | n | n | n | n | n | n
Cc1cc(C)cc(NS(=O)(=O)c2ccc3c(c2)C(C)(C)C(=O)N3C)c1 | n | n | n | n | n | n
Cc1ccc(CSc2nc3c(c(SCC(=O)O)n2)CCCC3)cc1 | n | n | n | n | n | n
COc1ccc(/C=N/N(Cc2ccccc2)c2ccccc2)cc1O | n | n | n | n | 6 | n
CCCCNc1c(-c2ccc(SC(C)CC)c(OC)c2)nc2ccc(Cl)cn12 (stereo not drawn) | x | x | x | n | x | x
Cc1ccc(CNC(=O)c2ccc3c(=O)[nH]c4c(C(=O)NCC5CCCO5)sc(=S)n4c3c2)cc1 (stereo not drawn) | n | n | n | n | 10 | n
Cc1ccc(S(=O)(=O)NCCC(=O)Nc2ccc(S(=O)(=O)NC(C)C)cc2)cc1 | n | n | n | n | n | n
O=C(COC(=O)c1ccccc1Nc1cccc(C(F)(F)F)c1)NCc1ccco1 | n | n | n | -8.88 | n | n
O=C(Nc1ncccn1)c1cc(-c2cccc(Br)c2)nc2ccccc12 | n | n | n | n | n | n
C=CCn1c(=S)[nH]c2ccc(Br)cc2c1=O | n | 10.1 | 19 | n | n | n
COCCN=C1N[C@@H](c2ccc(Br)cc2)C(C(=O)OC)=C(C)N1Cc1ccccc1 | -6.8 | n | n | n | n | n
O=C(C1CCC(CNS(=O)(=O)c2ccccc2)CC1)N1CCOCC1 (stereo not drawn) | n | n | n | n | n | n
O=C(Nc1ccccc1)N(O)c1ccc(Cl)cc1 | n | n | n | n | 6 | n
COc1ccc(-n2cc(-c3ccc(C)cc3)[n+]3c2SCC3)cc1 | n | n | n | n | 7 | n
C=CC1CN(C(=O)OCC(Cl)(Cl)Cl)C2CC3c4ccc(OC)cc4NC3C3CC1C2CO3 (stereo not drawn) | n | n | n | x | 7 | n
O=C(CSc1nc2ccccc2s1)N1N=C(c2cccs2)CC1c1ccc(F)cc1 (stereo not drawn) | n | n | n | n | n | -6.9
COCCOC(=O)c1c(C)oc2ccc(NS(=O)(=O)c3ccccc3)cc12 | n | n | n | n | n | n
O=C(NC(=S)N1CCc2ccccc21)C1CCC1 | n | n | n | n | n | n
O=C1c2cccnc2C(=O)N1Cc1ccc(F)cc1S(=O)(=O)NCc1ccco1 | n | n | n | n | n | n
O=C(NC12CC3CC(CC(C3)C1)C2)c1ccc(-c2ccc(Cl)cc2)o1 | n | n | n | n | n | n
Cc1ccccc1CS(=O)(=O)c1nnc([C@H](Cc2ccccc2)NC(=O)OC(C)(C)C)o1 | n | n | 12 | n | n | n
Cc1cc(C(=O)COC(=O)c2ccccc2O)c(C)n1Cc1cccs1 | n | n | n | n | n | n
